ChEMBL document CHEMBL4715732, “4-Phenylureido/thioureido-substituted 2,2-dimethylchroman analogs of cromakalim bearing a bulky 'carbamate' moiety at the 6-position as potent inhibitors of glucose-sensitive insulin secretion” (Eur J Med Chem, 2016)

Assays:
Aorta = test: Myorelaxant activity in aortic rings isolated from Wistar rat assessed as reduction in KCl-induced contractions measured after 60 mins in presence of 80 mM KCl by force-displacement transducer; type: functional, tissue-based; details: 1 h, in the assay text read “30 mM KCl” for “80 mM KCl”
Procedure, shortened: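 Endothelium-free rat aorta rings were contracted with 30 mM or 80 mM K+, with 1 or 10 μM glibenclamide present for some 30 mM series. Agent was applied cumulatively. EC50 is the concentration giving 50% relaxation of the KCl-induced contraction, reported as mean ± SEM (n).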

[1] = Residual glucose-induced insulin secretion in Wistar rat pancreatic islets at 1 uM incubated for 90 mins in presence of 16.7 mM glucose by radioimmunological assay relative to control; details: Pancreatic islet, 1.5 h
[2] = Residual glucose-induced insulin secretion in Wistar rat pancreatic islets at 10 uM incubated for 90 mins in presence of 16.7 mM glucose by radioimmunological assay relative to control; details: Pancreatic islet, 1.5 h

## CC(C)OC(=O)Nc1ccc2c(c1)C(NC(=S)Nc1ccc(C#N)cc1)CC(C)(C)O2 (stereo not given)
Aorta
  EC50: 7.2 µM
[1]
  residual insulin secretion at 1 µM: 86%
[2]
  residual insulin secretion at 10 µM: 14.8%

## CC(C)OC(=O)Nc1ccc2c(c1)C(NC(=O)Nc1cccc(C#N)c1)CC(C)(C)O2 (racemic)
Aorta
  EC50: 12.1 µM
[1]
  residual insulin secretion at 1 µM: 50.5%
[2]
  residual insulin secretion at 10 µM: 12.7%

## CC(C)(C)OC(=O)Nc1ccc2c(c1)C(NC(=O)Nc1ccc(Cl)cc1)CC(C)(C)O2 (racemic)
Aorta
  EC50: 9.4 µM
[1]
  residual insulin secretion at 1 µM: 86.1%
[2]
  residual insulin secretion at 10 µM: 36.4%

## CC(C)(C)OC(=O)Nc1ccc2c(c1)C(NC(=O)Nc1cccc(Cl)c1)CC(C)(C)O2 (racemic)
Aorta
  EC50: 18.7 µM
[1]
  residual insulin secretion at 1 µM: 86.4%
[2]
  residual insulin secretion at 10 µM: 11%

## CCOC(=O)Nc1ccc2c(c1)C(NC(=O)Nc1cccc(C#N)c1)CC(C)(C)O2 (racemic)
Aorta
  EC50: 14.2 µM
[1]
  residual insulin secretion at 1 µM: 81%
[2]
  residual insulin secretion at 10 µM: 5.9%

## CC(C)(C)OC(=O)Nc1ccc2c(c1)C(NC(=O)Nc1ccc(C#N)cc1)CC(C)(C)O2 (racemic)
Aorta
  EC50: 6.5 µM
[1]
  residual insulin secretion at 1 µM: 53.4%
[2]
  residual insulin secretion at 10 µM: 5.8%

## COC(=O)Nc1ccc2c(c1)C(NC(=O)Nc1cccc(C#N)c1)CC(C)(C)O2 (racemic)
Aorta
  EC50: 16.9 µM
[1]
  residual insulin secretion at 1 µM: 88.3%
[2]
  residual insulin secretion at 10 µM: 9.4%

## CCOC(=O)Nc1ccc2c(c1)C(NC(=S)Nc1cccc(Cl)c1)CC(C)(C)O2 (racemic)
Aorta
  EC50: 22.7 µM
[1]
  residual insulin secretion at 1 µM: 73.7%
[2]
  residual insulin secretion at 10 µM: 21.5%

## CC(C)OC(=O)Nc1ccc2c(c1)C(NC(=S)Nc1cccc(C#N)c1)CC(C)(C)O2 (racemic)
Aorta
  EC50: 5.6 µM
[1]
  residual insulin secretion at 1 µM: 79.3%
[2]
  residual insulin secretion at 10 µM: 14.2%

## COC(=O)Nc1ccc2c(c1)C(NC(=O)Nc1ccc(C#N)cc1)CC(C)(C)O2 (racemic)
Aorta
  EC50: > 30 µM
[1]
  residual insulin secretion at 1 µM: 89.7%
[2]
  residual insulin secretion at 10 µM: 36.9%

## COC(=O)Nc1ccc2c(c1)C(NC(=S)Nc1ccc(Cl)cc1)CC(C)(C)O2 (racemic)
Aorta
  EC50: 24.4 µM
[1]
  residual insulin secretion at 1 µM: 84.9%
[2]
  residual insulin secretion at 10 µM: 22.8%

## COC(=O)Nc1ccc2c(c1)C(NC(=O)Nc1ccc(Cl)cc1)CC(C)(C)O2 (racemic)
Aorta
  EC50: > 30 µM
[1]
  residual insulin secretion at 1 µM: 92.7%
[2]
  residual insulin secretion at 10 µM: 53.7%

## CCOC(=O)Nc1ccc2c(c1)C(NC(=O)Nc1ccc(C#N)cc1)CC(C)(C)O2 (racemic)
Aorta
  EC50: > 30 µM
[1]
  residual insulin secretion at 1 µM: 79.5%
[2]
  residual insulin secretion at 10 µM: 17.4%

## CCOC(=O)Nc1ccc2c(c1)C(NC(=S)Nc1ccc(Cl)cc1)CC(C)(C)O2 (racemic)
Aorta
  EC50: 8.9 µM
[1]
  residual insulin secretion at 1 µM: 78.4%
[2]
  residual insulin secretion at 10 µM: 22%

## COC(=O)Nc1ccc2c(c1)C(NC(=S)Nc1cccc(Cl)c1)CC(C)(C)O2 (racemic)
Aorta
  EC50: 15.4 µM
[1]
  residual insulin secretion at 1 µM: 84.2%
[2]
  residual insulin secretion at 10 µM: 26.1%

## CCOC(=O)Nc1ccc2c(c1)C(NC(=O)Nc1cccc(Cl)c1)CC(C)(C)O2 (racemic)
Aorta
  EC50: 13.1 µM
[1]
  residual insulin secretion at 1 µM: 82.8%
[2]
  residual insulin secretion at 10 µM: 36.1%

## CCOC(=O)Nc1ccc2c(c1)C(NC(=O)Nc1ccc(Cl)cc1)CC(C)(C)O2 (racemic)
Aorta
  EC50: 21.2 µM
[1]
  residual insulin secretion at 1 µM: 92.1%
[2]
  residual insulin secretion at 10 µM: 49.9%

## CCOC(=O)Nc1ccc2c(c1)C(NC(=S)Nc1ccc(C#N)cc1)CC(C)(C)O2 (racemic)
Aorta
  EC50: 19.4 µM
[1]
  residual insulin secretion at 1 µM: 80.2%
[2]
  residual insulin secretion at 10 µM: 10.2%

## CC(C)OC(=O)Nc1ccc2c(c1)C(NC(=O)Nc1cccc(Cl)c1)CC(C)(C)O2 (racemic)
Aorta
  EC50: 12.6 µM
[1]
  residual insulin secretion at 1 µM: 92%
[2]
  residual insulin secretion at 10 µM: 23.7%

## COC(=O)Nc1ccc2c(c1)C(NC(=S)Nc1cccc(C#N)c1)CC(C)(C)O2 (racemic)
Aorta
  EC50: 4.8 µM
[1]
  residual insulin secretion at 1 µM: 85.1%
[2]
  residual insulin secretion at 10 µM: 29.3%

## CC(C)OC(=O)Nc1ccc2c(c1)C(NC(=O)Nc1ccc(Cl)cc1)CC(C)(C)O2 (racemic)
Aorta
  EC50: 46.2 µM
[1]
  residual insulin secretion at 1 µM: 92.3%
[2]
  residual insulin secretion at 10 µM: 48.7%

## CC(C)OC(=O)Nc1ccc2c(c1)C(NC(=O)Nc1ccc(C#N)cc1)CC(C)(C)O2 (racemic)
Aorta
  EC50: 17.7 µM
[1]
  residual insulin secretion at 1 µM: 80.7%
[2]
  residual insulin secretion at 10 µM: 14.1%

## CCOC(=O)Nc1ccc2c(c1)C(NC(=S)Nc1cccc(C#N)c1)CC(C)(C)O2 (racemic)
Aorta
  EC50: 12.3 µM
[1]
  residual insulin secretion at 1 µM: 77.6%
[2]
  residual insulin secretion at 10 µM: 14.8%

## COC(=O)Nc1ccc2c(c1)C(NC(=S)Nc1ccc(C#N)cc1)CC(C)(C)O2 (racemic)
Aorta
  EC50: > 30 µM
[1]
  residual insulin secretion at 1 µM: 93.8%
[2]
  residual insulin secretion at 10 µM: 27.8%

## COC(=O)Nc1ccc2c(c1)C(NC(=O)Nc1cccc(Cl)c1)CC(C)(C)O2 (racemic)
Aorta
  EC50: > 30 µM
[1]
  residual insulin secretion at 1 µM: 92%
[2]
  residual insulin secretion at 10 µM: 35.7%

## CC(C)OC(=O)Nc1ccc2c(c1)C(NC(=S)Nc1ccc(Cl)cc1)CC(C)(C)O2 (racemic)
Aorta
  EC50: 10.4 µM
[1]
  residual insulin secretion at 1 µM: 81.2%
[2]
  residual insulin secretion at 10 µM: 14.9%

## CC(C)OC(=O)Nc1ccc2c(c1)C(NC(=S)Nc1cccc(Cl)c1)CC(C)(C)O2 (racemic)
Aorta
  EC50: 11 µM
[1]
  residual insulin secretion at 1 µM: 81.5%
[2]
  residual insulin secretion at 10 µM: 19.3%

## CC1(C)Oc2ccc(C#N)cc2C(N2CCCC2=O)C1O (racemic) [CROMAKALIM]
[1]
  residual insulin secretion at 1 µM: 95.3%
[2]
  residual insulin secretion at 10 µM: 94.4%

## CC1=Nc2ccc(Cl)cc2S(=O)(=O)N1 [DIAZOXIDE]
[1]
  residual insulin secretion at 1 µM: 91%
[2]
  residual insulin secretion at 10 µM: 80.8%
